# Activity calls are given as the source filed them. The rule behind the calls is not given here.
# Columns and labels:
# [1] = target: T1, Nicotinic acetylcholine receptor alpha4/beta2/alpha5 (Homo sapiens) (UniProt P17787+P43681+P30532); experiment: Agonist activity at human alpha4beta2alpha5 nACHR expressed in HEK-tsA201 cells by fluorometric analysis; type: cell-based
# [2] = target: T1, Nicotinic acetylcholine receptor alpha4/beta2/alpha5 (Homo sapiens); experiment: Positive allosteric modulation of human alpha4beta2alpha5 nACHR expressed in HEK-tsA201 cells assessed as potentiation of nicotine-induced current at 1 uM preincubated for 15 mins followed by nicotine-treatment by fluorometric analysis; type: cell-based
# Method in brief: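 In human α4β2α5 AChR HEK tsA201 cells (200,000/well, 20 h at 29 °C before testing), compound was added 15 min before nicotine. Potentiation of the nicotine response was read by membrane-potential fluorescence on a FLEXstation, with 3–4 wells averaged per point.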
# [3] = target: T1, Nicotinic acetylcholine receptor alpha4/beta2/alpha5 (Homo sapiens); experiment: Positive allosteric modulation of human alpha4beta2alpha5 nACHR expressed in HEK-tsA201 cells assessed as potentiation of nicotine-induced current preincubated for 15 mins followed by nicotine-treatment by fluorometric analysis relative to NS9283; type: cell-based
# Method in brief: (§1)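 Human AChR subtypes were stably expressed in HEK tsA201 cells grown in DMEM with 10% FBS at 37 °C. Plating was 150,000/well for lines without α5 and 200,000/well for α5 lines, on poly-D-lysine plates. β2-containing lines were incubated 20 h at 29 °C before testing. Serial dilutions of compound were added 15 min before nicotine. Membrane-potential fluorescence was read on a FLEXstation, with 3–4 wells per point and a Hill equation fit.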
# [4] = target: Nicotinic acetylcholine receptor alpha4/beta2/alpha5 (Homo sapiens, UniProt P17787+P30532+P43681); experiment: Positive allosteric modulation of human alpha4beta2alpha5 nACHR expressed in HEK-tsA201 cells assessed as potentiation of nicotine-induced current preincubated for 15 mins followed by nicotine-treatment by fluorometric analysis; type: cell-based; method in brief: as §1
# [5] = target: Nicotinic acetylcholine receptor alpha3/beta2/alpha5 (Homo sapiens) (UniProt P17787+P32297+P30532); experiment: Positive allosteric modulation of human alpha3beta2alpha5 nACHR expressed in HEK-tsA201 cells assessed as potentiation of nicotine-induced current preincubated for 15 mins followed by nicotine-treatment by fluorometric analysis; type: cell-based; method in brief: as §1
# [6] = target: Neuronal acetylcholine receptor; alpha3/beta2 (Homo sapiens) (UniProt P17787+P32297); experiment: Positive allosteric modulation of human alpha3beta2 nACHR expressed in HEK-tsA201 cells assessed as potentiation of nicotine-induced current preincubated for 15 mins followed by nicotine-treatment by fluorometric analysis; type: cell-based; method in brief: as §1
# [7] = target: Nicotinic acetylcholine receptor alpha3/beta4/alpha5 (Homo sapiens) (UniProt P30926+P32297+P30532); experiment: Positive allosteric modulation of human alpha3beta4alpha5 nACHR expressed in HEK-tsA201 cells assessed as potentiation of nicotine-induced current preincubated for 15 mins followed by nicotine-treatment by fluorometric analysis; type: cell-based; method in brief: as §1
# [8] = target: Neuronal acetylcholine receptor; alpha3/beta4 (Homo sapiens) (UniProt P30926+P32297); experiment: Positive allosteric modulation of human alpha3beta4 nACHR expressed in HEK-tsA201 cells assessed as potentiation of nicotine-induced current preincubated for 15 mins followed by nicotine-treatment by fluorometric analysis; type: cell-based; method in brief: as §1
# [9] = target: T2, Neuronal acetylcholine receptor; alpha4/beta2 (Homo sapiens, UniProt P17787+P43681); experiment: Positive allosteric modulation of alpha4beta2 nACHR (unknown origin); type: protein-complex assay
# [10] = target: T2, Neuronal acetylcholine receptor; alpha4/beta2; experiment: Positive allosteric modulation of human alpha4beta2 nACHR expressed in HEK-tsA201 cells assessed as potentiation of nicotine-induced current preincubated for 15 mins followed by nicotine-treatment by fluorometric analysis; type: cell-based; method in brief: as §1
# Mus musculus [11] = experiment: Oral bioavailability in mouse at 2 mg/kg; type: ADME, organism-based; details: in vivo
# Method in brief: (§2)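 Mouse pharmacokinetics. Each compound was dosed 1 mg/kg IV and 2 mg/kg PO. From these the following were derived: clearance, half-life, PO AUC, PO Cmax, volume of distribution and oral bioavailability (F%).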
# [12] = Cmax in mouse at 2 mg/kg, po; type: ADME, organism-based; parameters: dose 2 mg/kg, route oral; details: in vivo; method in brief: as §2
# Mus musculus [13] = experiment: Volume of distribution in mouse at 1 mg/kg, iv and 2 mg/kg, po; type: ADME, organism-based; details: in vivo; method in brief: as §2
# Mus musculus [14] = experiment: AUC in mouse at 2 mg/kg, po; type: ADME, organism-based, Plasma; parameters: dose 2 mg/kg, route oral; details: in vivo; method in brief: as §2
# [15] = Half life in mouse at 1 mg/kg, iv and 2 mg/kg, po; type: ADME, organism-based; details: in vivo; method in brief: as §2
# [16] = Drug uptake in mouse brain at 10 mg/kg, ip after 2 hrs; type: ADME, organism-based; parameters: dose 10 mg/kg, route intraperitoneal; details: read-out: Drug uptake
# Method in brief: (§3)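 Mice were given 10 mg/kg by intraperitoneal injection. Plasma and brain drug levels were measured 2 h after dosing.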
# [17] = Plasma concentration in mouse at 10 mg/kg, ip after 2 hrs; type: ADME, organism-based; parameters: dose 10 mg/kg, route intraperitoneal; method in brief: as §3
# Nicotinic acetylcholine receptor alpha4/beta2/alpha5, sequence (P17787 whole entry): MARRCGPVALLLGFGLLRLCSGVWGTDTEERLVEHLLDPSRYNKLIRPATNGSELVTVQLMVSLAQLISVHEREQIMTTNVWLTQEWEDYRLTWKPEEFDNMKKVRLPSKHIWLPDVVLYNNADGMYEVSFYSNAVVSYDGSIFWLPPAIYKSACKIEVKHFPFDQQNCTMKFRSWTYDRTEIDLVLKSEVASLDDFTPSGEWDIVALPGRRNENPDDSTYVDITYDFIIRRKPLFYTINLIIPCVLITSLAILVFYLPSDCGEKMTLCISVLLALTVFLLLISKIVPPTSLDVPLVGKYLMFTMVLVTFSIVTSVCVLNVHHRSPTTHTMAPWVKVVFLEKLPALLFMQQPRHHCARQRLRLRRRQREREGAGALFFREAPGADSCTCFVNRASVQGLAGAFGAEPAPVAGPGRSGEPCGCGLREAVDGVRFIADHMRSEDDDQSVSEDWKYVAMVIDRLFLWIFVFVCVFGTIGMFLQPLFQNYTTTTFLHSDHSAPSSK
# Nicotinic acetylcholine receptor alpha4/beta2/alpha5, sequence (P43681 whole entry): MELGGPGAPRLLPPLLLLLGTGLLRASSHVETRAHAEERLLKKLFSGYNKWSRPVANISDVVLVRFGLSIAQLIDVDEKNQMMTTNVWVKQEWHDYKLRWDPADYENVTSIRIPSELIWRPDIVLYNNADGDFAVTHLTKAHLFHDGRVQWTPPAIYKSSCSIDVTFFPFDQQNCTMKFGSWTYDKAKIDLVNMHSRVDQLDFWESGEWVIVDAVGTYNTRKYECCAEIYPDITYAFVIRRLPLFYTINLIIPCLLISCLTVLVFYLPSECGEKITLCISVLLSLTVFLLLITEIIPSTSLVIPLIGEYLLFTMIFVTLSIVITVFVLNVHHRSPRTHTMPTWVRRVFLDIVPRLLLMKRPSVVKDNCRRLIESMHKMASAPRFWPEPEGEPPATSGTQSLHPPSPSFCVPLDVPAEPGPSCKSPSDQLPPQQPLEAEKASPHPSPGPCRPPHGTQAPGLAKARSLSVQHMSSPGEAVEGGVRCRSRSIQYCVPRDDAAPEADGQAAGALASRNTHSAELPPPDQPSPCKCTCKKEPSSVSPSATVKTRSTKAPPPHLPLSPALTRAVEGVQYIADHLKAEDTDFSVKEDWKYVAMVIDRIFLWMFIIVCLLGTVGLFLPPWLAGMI
# Nicotinic acetylcholine receptor alpha4/beta2/alpha5, sequence (P30532 whole entry): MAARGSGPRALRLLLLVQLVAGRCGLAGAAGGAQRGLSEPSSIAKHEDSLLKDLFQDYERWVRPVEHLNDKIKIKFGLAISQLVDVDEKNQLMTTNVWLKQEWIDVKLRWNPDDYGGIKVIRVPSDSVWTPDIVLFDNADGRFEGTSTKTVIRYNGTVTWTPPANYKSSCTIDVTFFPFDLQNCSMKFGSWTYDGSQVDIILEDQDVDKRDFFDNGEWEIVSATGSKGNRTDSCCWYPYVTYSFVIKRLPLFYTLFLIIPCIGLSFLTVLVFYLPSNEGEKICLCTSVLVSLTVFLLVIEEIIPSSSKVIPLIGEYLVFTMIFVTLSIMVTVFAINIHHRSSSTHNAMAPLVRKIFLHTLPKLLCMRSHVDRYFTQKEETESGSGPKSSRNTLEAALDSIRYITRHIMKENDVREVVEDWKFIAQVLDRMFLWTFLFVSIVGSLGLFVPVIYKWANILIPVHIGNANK
# T2 sequence (P17787 whole entry): as the sequence (P17787 whole entry) above
# T2 sequence (P43681 whole entry): as the sequence (P43681 whole entry) above
Structure (SMILES),Activity [1],Activity [2],also measured
N#Cc1cccc(-n2cc(-c3cccnc3)cn2)c1,inactive,inactive,–
C[n+]1cccc(-c2nnn(-c3cccc(C#N)c3)n2)c1,inactive,inactive,–
Brc1cccc(-n2nnc(-c3cccnc3)n2)c1,inactive,inactive,–
c1cncc(-c2nnn(-c3cccnc3)n2)c1,inactive,> 50%,Emax [3]: 1.9; EC50 [4]: 0.7 µM
N#Cc1cccc(-c2cn(-c3cccnc3)cn2)c1,inactive,inactive,–
N#Cc1cccc(-n2cnc(-c3cccnc3)c2)c1,inactive,inactive,–
Clc1cc(Cl)cc(-n2nnc(-c3cccnc3)n2)c1,inactive,inactive,–
N#Cc1cccc(-n2nnc(-c3cnccc3Cl)n2)c1,inactive,inactive,–
Clc1ccccc1-n1nnc(-c2cccnc2)n1,inactive,inactive,–
Fc1ccc(-n2nnc(-c3cccnc3)n2)c(F)c1,inactive,inactive,–
N#Cc1cccc(-n2cc(-c3cccnc3)nn2)c1,inactive,inactive,–
COc1ccc(OC)c(-n2nnc(-c3cccnc3)n2)c1,inactive,inactive,–
N#Cc1cccc(-n2ccc(-c3cccnc3)n2)c1,inactive,inactive,–
N#Cc1cccc(-n2nnc(-c3cncc(Cl)c3)n2)c1,inactive,inactive,–
Cc1ccc(-n2nnc(-c3cccnc3)n2)cc1C#N,inactive,inactive,–
COc1cc(OC)cc(-n2nnc(-c3cccnc3)n2)c1,inactive,inactive,–
N#Cc1cccc(-n2cnc(-c3cccnc3)n2)c1,inactive,inactive,–
N#Cc1cccc(-n2nnc(-c3ccccc3)n2)c1,inactive,inactive,–
N#Cc1ccc(-n2nnc(-c3cccnc3)n2)cc1,inactive,> 50%,Emax [3]: 0.96; EC50 [4]: 2.2 µM
N#Cc1cccc(-c2nc(-c3ccccn3)no2)c1,inactive,inactive,–
NC(=O)c1cccc(-n2nnc(-c3cccnc3)n2)c1,inactive,inactive,–
N#Cc1cccc(-c2ncn(-c3cccnc3)n2)c1,inactive,inactive,–
N#Cc1cccc(-c2ccn(-c3cccnc3)n2)c1,inactive,inactive,–
N#Cc1cccc(-c2cn(-c3cccnc3)nn2)c1,inactive,inactive,–
N#Cc1cccc(-n2nnc(-c3ccncc3)n2)c1,inactive,inactive,–
N#Cc1cccc(-n2nnc(-c3ccccn3)n2)c1,inactive,inactive,–
N#Cc1cccc(-c2nnc(-c3cccnc3)[nH]2)c1,inactive,inactive,–
N#Cc1cccc(-n2nnc(-c3cccnc3)n2)c1,inactive,> 50%,F (Mus musculus [11]): 100%; Cmax [12]: 4.1 µM; Vd (Mus musculus [13]): 2.7 L/kg; AUC (Mus musculus [14]): 21 µM·h; half-life [15]: 54 min; concentration at 2 h [16]: 4.4 µM; concentration at 2 h [17]: 11 µM; Activity [5]: inactive; Activity [6]: inactive; Activity [7]: inactive; Activity [8]: inactive; Emax [3]: 2.5; EC50 [4]: 2 µM; Activity [10]: Active
N#Cc1cccc(-n2nnc(-c3cccnc3Cl)n2)c1,inactive,inactive,–
N#Cc1cccc(-n2nnc(-c3ccc(Cl)nc3)n2)c1,inactive,inactive,–

# Continued, in another order:
Activity [1],Activity [2],Structure (SMILES),also measured
inactive,inactive,c1ccc(-c2nc(-c3cccnc3)no2)cc1,–
inactive,inactive,FC(F)(F)Oc1cccc(-c2nc(-c3cccnc3)no2)c1,–
inactive,> 50%,Fc1ccc(-c2nc(-c3cccnc3)no2)cc1F,Emax [3]: 1.2; EC50 [4]: 1.3 µM
inactive,inactive,Clc1ccccc1-c1nc(-c2cccnc2)no1,–
inactive,inactive,N#Cc1cccc(-c2nc(-c3ccccc3)no2)c1,–
inactive,inactive,COc1cccc(-c2nc(-c3cccnc3)no2)c1,–
inactive,inactive,N#Cc1cccc(-c2nc(-c3ccncc3)no2)c1,–
inactive,inactive,Fc1cccc(-c2nc(-c3cccnc3)no2)c1,–
inactive,> 50%,O=[N+]([O-])c1cccc(-c2nc(-c3cccnc3)no2)c1,Emax [3]: 1.2; EC50 [4]: 0.69 µM
inactive,inactive,O=[N+]([O-])c1ccccc1-c1nc(-c2cccnc2)no1,–
inactive,> 50%,N#Cc1cccc(-c2nc(-c3cccnc3)no2)c1,Activity [5]: inactive; Activity [6]: inactive; Activity [7]: inactive; Activity [8]: inactive; EC50 [4]: 0.79 µM; EC50 [9]: 0.99 µM; Activity [10]: Active
inactive,inactive,Clc1ccc(-c2nc(-c3cccnc3)no2)cc1,–
inactive,inactive,C[n+]1cccc(-c2noc(-c3cccc(C#N)c3)n2)c1,–
inactive,inactive,Fc1cccc(-c2nc(-c3cccnc3)no2)c1F,–
inactive,inactive,FC(F)(F)c1cccc(-c2nc(-c3cccnc3)no2)c1,–
inactive,> 50%,c1cncc(-c2noc(-c3cccnc3)n2)c1,Emax [3]: 0.98; EC50 [4]: 1 µM
inactive,> 50%,O=[N+]([O-])c1ccc(-c2nc(-c3cccnc3)no2)cc1,Emax [3]: 0.81; EC50 [4]: 1.7 µM

# Reference: ChEMBL document CHEMBL3102781, “Synthesis and activity of substituted heteroaromatics as positive allosteric modulators for α4β2α5 nicotinic acetylcholine receptors” (Bioorg Med Chem Lett, 2014)
